Tests used:
[1] = system: CCRF-CEM; assay: Concentration required to achieve total growth inhibition against leukemia CCRF-CEM cell line; format: functional; conditions: Homo sapiens
[2] = system: COLO 205; assay: inhibition against colon COLO 205 cancer cell line; format: functional; conditions: Homo sapiens
[3] = system: CCRF-CEM; assay: inhibition against leukemia CCRF-CEM cell line; format: functional; conditions: Homo sapiens
[4] = system: COLO 205; assay: Concentration of the drug required to achieve 50% cytotoxicity against colon COLO 205 cancer cell line; format: functional; conditions: Homo sapiens, read-out: LC50 (the source's name)
[5] = system: COLO 205; assay: Concentration required to achieve total growth inhibition against colon COLO 205 cancer cell line; format: functional; conditions: Homo sapiens
[6] = system: HCT-15; assay: Concentration required to achieve total growth inhibition against colon HCT-15 cancer cell line; format: functional; conditions: Homo sapiens
[7] = system: HCT-15; assay: Concentration of the drug required to achieve 50% cytotoxicity against colon HCT-15 cancer cell line; format: functional; conditions: Homo sapiens, read-out: LC50 (the source's name)
[8] = system: HCT-116; assay: Concentration required to achieve total growth inhibition against colon HCT116 cancer cell line; format: functional; conditions: Homo sapiens
[9] = system: HCT-15; assay: inhibition against colon HCT-15 cancer cell line; format: functional; conditions: Homo sapiens
[10] = system: HL-60; assay: inhibition against leukemia HL-60(TB) cell line; format: functional; conditions: Homo sapiens
[11] = system: HL-60; assay: Concentration of the drug required to achieve 50% cytotoxicity against leukemia HL-60(TB) cell line; format: functional; conditions: Homo sapiens, read-out: LC50 (the source's name)
[12] = system: HL-60; assay: Concentration required to achieve total growth inhibition against leukemia HL-60(TB) cell line; format: functional; conditions: Homo sapiens
[13] = system: HCT-116; assay: Concentration of the drug required to achieve 50% cytotoxicity against colon HCT116 cancer cell line; format: functional; conditions: Homo sapiens, read-out: LC50 (the source's name)
[14] = system: HCC 2998; assay: Concentration required to achieve total growth inhibition against colon HCC2998 cancer cell line; format: functional; conditions: Homo sapiens
[15] = system: HCC 2998; assay: inhibition against colon HCC2998 cancer cell line; format: functional; conditions: Homo sapiens
[16] = system: HCC 2998; assay: Concentration of the drug required to achieve 50% cytotoxicity against colon HCC2998 cancer cell line; format: functional; conditions: Homo sapiens, read-out: LC50 (the source's name)
[17] = system: HT-29; assay: Concentration of the drug required to achieve 50% cytotoxicity against colon HT-29 cancer cell line; format: functional; conditions: Homo sapiens, read-out: LC50 (the source's name)
[18] = system: HT-29; assay: inhibition against colon HT-29 cancer cell line; format: functional; conditions: Homo sapiens
[19] = system: HT-29; assay: Concentration required to achieve total growth inhibition against colon HT-29 cancer cell line; format: functional; conditions: Homo sapiens
[20] = system: K562; assay: Concentration of the drug required to achieve 50% cytotoxicity against leukemia K-562 cell line; format: functional; conditions: Homo sapiens, read-out: LC50 (the source's name)
[21] = system: Jurkat; assay: Tested for apoptosis in jurkat cells at a concentration of 0 uM of the compound; format: functional, Homo sapiens
How it was run: (§1)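 Jurkat cells (1 × 10⁶ cells mL⁻¹; >98% viable, <2% background apoptosis) incubated 24 h at 37 °C with compound (0–100 μM range, in DMSO). Nuclei stained with propidium iodide (50 μM) in HBSS with 0.1% Triton-X for 10 min at 37 °C. Apoptotic nuclei measured by flow cytometry. Mean ± SD of triplicate incubations in one experiment; Kruskal–Wallis test against DMSO control.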

[22] = system: Jurkat; assay: Tested for apoptosis in jurkat cells at a concentration of 0.1 uM of the compound; format: functional, Homo sapiens; how it was run: as §1
[23] = system: Jurkat; assay: Tested for apoptosis in jurkat cells at a concentration of 0.3 uM of the compound; format: functional, Homo sapiens
How it was run: (§2)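 Jurkat cells (>98% viable, <2% background apoptosis) at 1 × 10⁶ cells/mL were exposed to 0–100 μM drug (DMSO) for 24 h at 37 °C in 5% CO₂. Nuclei were stained with 50 μM propidium iodide and 0.1% Triton-X in HBSS for 10 min at 37 °C, then scored as apoptotic by flow cytometry. Triplicate incubations in one experiment, mean ± SD; Kruskal–Wallis test versus DMSO control.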

[24] = system: Jurkat; assay: Tested for apoptosis in jurkat cells at a concentration of 1 uM of the compound; format: functional, Homo sapiens; how it was run: as §2
[25] = system: Jurkat; assay: Tested for apoptosis in jurkat cells at a concentration of 10 uM of the compound; format: functional, Homo sapiens; how it was run: as §2
[26] = system: Jurkat; assay: Tested for apoptosis in jurkat cells at a concentration of 100 uM of the compound; format: functional, Homo sapiens; how it was run: as §2
[27] = system: Jurkat; assay: Tested for apoptosis in jurkat cells at a concentration of 3 uM of the compound; format: functional, Homo sapiens; how it was run: as §2
[28] = system: Jurkat; assay: Tested for apoptosis in jurkat cells at a concentration of 30 uM of the compound; format: functional, Homo sapiens; how it was run: as §2
[29] = system: Jurkat; assay: Inhibitory concentration against jurkat cells; format: functional, cell-based; conditions: Homo sapiens
How it was run: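 HL60 (2.5 × 10⁴/well) or Jurkat (1 × 10⁵/well) in RPMI-1640 with 10% FBS and 1% L-glutamine, 5% CO2, 37 °C. Exposed to 10⁻¹⁰–10⁻⁴ M for 72 h, final DMSO below 0.5% v/v. [3H]-thymidine (0.5 μCi) added for the final 24 h. Incorporation counted by β-scintillation.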

[30] = system: KM12; assay: Concentration required to achieve total growth inhibition against colon KM12 cancer cell line; format: functional; conditions: Homo sapiens
[31] = system: K562; assay: Concentration required to achieve total growth inhibition against leukemia K-562 cell line; format: functional; conditions: Homo sapiens
[32] = system: KM12; assay: inhibition against colon KM12 cancer cell line; format: functional; conditions: Homo sapiens
[33] = system: KM12; assay: Concentration of the drug required to achieve 50% cytotoxicity against colon KM12 cancer cell line; format: functional; conditions: Homo sapiens, read-out: LC50 (the source's name)
[34] = system: MOLT-4; assay: inhibition against leukemia MOLT-4 cell line; format: functional; conditions: Homo sapiens
[35] = system: LOX IMVI; assay: inhibition against melanoma LOX IMVI cell line; format: functional; conditions: Homo sapiens
[36] = system: LOX IMVI; assay: Concentration of the drug required to achieve 50% cytotoxicity against melanoma LOX IMVI cell line; format: cell-based; conditions: human

C[C@H]1[C@@H](CCOP(=O)(OCC[C@H]2O[C@@H]3OC4(C)CC[C@H]5[C@H](C)CC[C@@H]([C@H]2C)[C@@]35OO4)Oc2ccccc2)O[C@@H]2OC3(C)CC[C@H]4[C@H](C)CC[C@@H]1[C@@]24OO3 (single isomer, unassigned)
TGI [1]: 56 µM
GI50 [2]: < 0.01 µM
GI50 [3]: 0.0259 µM
CC50 [4]: > 100 µM
TGI [5]: 0.17 µM
TGI [6]: > 100 µM
CC50 [7]: > 100 µM
TGI [8]: > 100 µM
GI50 [9]: < 0.01 µM
GI50 [10]: 0.0115 µM
CC50 [11]: > 100 µM
TGI [12]: 2.23 µM
CC50 [13]: > 100 µM
TGI [14]: 2.85 µM
GI50 [15]: 0.0648 µM
CC50 [16]: > 100 µM
CC50 [17]: > 100 µM
GI50 [18]: < 0.01 µM
TGI [19]: 23.2 µM
CC50 [20]: > 100 µM
Activity [21]: 7.5%
Activity [22]: 8.7%
Activity [23]: 7.3%
Activity [24]: 8.9%
Activity [25]: 11.2%
Activity [26]: 20.1%
Activity [27]: 8.7%
Activity [28]: 17.3%
IC50 [29]: 13.2 µM
TGI [30]: 17.9 µM
TGI [31]: 100 µM
GI50 [32]: < 0.01 µM
CC50 [33]: > 100 µM
GI50 [34]: < 0.01 µM
GI50 [35]: 0.0191 µM
LC50 [36]: > 100 µM
